Assay results as given in ChEMBL document CHEMBL1127811, “Inhibitors of cholesterol biosynthesis. 2. Hypocholesterolemic and antioxidant activities of benzopyran and tetrahydronaphthalene analogues of the tocotrienols” (J Med Chem, 1994).
Where “and” joins values, the source holds several entries; their conditions need not be identical. Identical values can stand only once.

Key:
[1] = target: T1, 3-hydroxy-3-methylglutaryl-coenzyme A reductase (Homo sapiens) (UniProt P04035); assay: In vitro suppression of HMG-CoA reductase (HMGR) in Hep G2 cells; format: cell-based; design: concentration or dose not given beside the values; settings: HepG2, concentration not given here
T1 sequence (whole entry): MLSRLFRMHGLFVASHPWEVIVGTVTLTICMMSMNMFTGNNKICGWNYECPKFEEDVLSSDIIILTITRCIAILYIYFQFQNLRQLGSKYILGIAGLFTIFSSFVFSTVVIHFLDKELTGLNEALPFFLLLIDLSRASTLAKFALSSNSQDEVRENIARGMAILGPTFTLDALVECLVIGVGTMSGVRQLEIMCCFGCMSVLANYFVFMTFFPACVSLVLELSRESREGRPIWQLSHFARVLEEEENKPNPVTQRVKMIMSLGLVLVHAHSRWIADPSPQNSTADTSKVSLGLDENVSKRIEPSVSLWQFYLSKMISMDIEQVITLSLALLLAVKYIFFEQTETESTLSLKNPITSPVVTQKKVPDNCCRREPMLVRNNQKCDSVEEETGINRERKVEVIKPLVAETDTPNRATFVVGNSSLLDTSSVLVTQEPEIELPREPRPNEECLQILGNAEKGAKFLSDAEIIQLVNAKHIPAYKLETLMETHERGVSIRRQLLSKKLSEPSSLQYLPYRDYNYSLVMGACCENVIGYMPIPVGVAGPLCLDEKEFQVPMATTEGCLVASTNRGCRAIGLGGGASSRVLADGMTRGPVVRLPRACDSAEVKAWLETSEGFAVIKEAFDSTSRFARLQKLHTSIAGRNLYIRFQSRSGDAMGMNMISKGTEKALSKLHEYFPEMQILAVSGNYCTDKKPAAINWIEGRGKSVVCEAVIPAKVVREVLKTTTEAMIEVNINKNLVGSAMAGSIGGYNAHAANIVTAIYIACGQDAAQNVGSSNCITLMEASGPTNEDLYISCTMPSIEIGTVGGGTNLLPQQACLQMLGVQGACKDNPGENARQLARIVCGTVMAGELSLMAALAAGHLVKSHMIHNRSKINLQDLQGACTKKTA
How it was run: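 HepG2 cells treated 4 h with compound at 10 μM, DMSO vehicle controls. HMG-CoA reductase activity assayed in microsomal fraction isolated at end of incubation. Mean % suppression vs controls, SD ≤ ±10%, n ≥ 8.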

HepG2 = assay: In vitro inhibition of cholesterol biosynthesis in Hep G2 cells; format: functional, Homo sapiens; design: concentration or dose not given beside the values
How it was run: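 HepG2 human hepatoma cells incubated 4 h with compound at 10 μM, DMSO vehicle controls. Mean % inhibition vs controls, SD ≤ ±10%, n ≥ 8.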

[2] = Oxidation potential assay as cyclic voltametry; not electrochemically active within scan range; format: functional
Gallus gallus [3] = organism: Gallus gallus; assay: (§1) Hypocholesterolemic activity in 6-week old male mormocholesterolemic chickens using experiment 3; format: functional
How it was run: (§2)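 Male chickens, 6 weeks old. Test compound mixed at 50 ppm into a corn-soybean control diet; controls get the diet alone. After the feeding period, birds are fasted 36 h and refed 48 h before sacrifice. Serum total, LDL and HDL cholesterol (mg/100 mL) and triglycerides measured; expressed as mean ± SD and percent of control, n = 6–12 per group.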

Gallus gallus [4] = organism: Gallus gallus; assay: (§3) Hypocholesterolemic activity in 6-week old male mormocholesterolemic chickens using experiment 4; format: functional; how it was run: as §2
Gallus gallus [5] = organism: Gallus gallus; assay: (§4) Hypocholesterolemic activity in 6-week old male mormocholesterolemic chickens using experiment 1; format: functional; how it was run: as §2
Gallus gallus [6] = organism: Gallus gallus; assay: as §3; format: functional; remark: listed apart in the source
How it was run: (§5)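 Six-week-old male chickens fed corn-soybean control diet with test compound at 50 ppm. Birds fasted 36 h, then refed 48 h before sacrifice. Serum total, LDL and HDL cholesterol and triglycerides measured (mg/100 mL), HDL/total ratio computed. Means ± SD, n = 6–12 per group, also as % of control. Significance p < 0.01 within each study.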

Gallus gallus [7] = organism: Gallus gallus; assay: as §4; format: functional; how it was run: as §5; remark: listed apart in the source
Gallus gallus [8] = organism: Gallus gallus; assay: as §1; format: functional; how it was run: as §5; remark: listed apart in the source
[9] = LDL oxidation assay as spectrophotometric determination of TBARS; format: functional
How it was run: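 LDL (0.5 mg/mL protein stock) in saline/20 mM HEPES with drug in ethanol, oxidised by CuSO4 (4 × 10⁻⁴ M stock), 37 °C, 5 h, in duplicate. Stopped with EDTA; TCA/TBA added, boiled 30 min, A535 read. Malonaldehyde equivalents from tetramethoxypropane standard curve. IC50 = concentration inhibiting 50% TBARS vs ethanol controls.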

[10] = Compound oxidation potential using cyclic voltametry; format: ADME
Gallus gallus [11] = organism: Gallus gallus; assay: Ratio of HDL/total cholesterol value; format: functional; how it was run: as §5
Gallus gallus [12] = organism: Gallus gallus; assay: (§6) Hypocholesterolemic activity in 6-week old male mormocholesterolemic chickens using experiment 2; format: functional; how it was run: as §2
Gallus gallus [13] = organism: Gallus gallus; assay: as §6; format: functional; how it was run: as §5; remark: listed apart in the source

## CC(C)=CCC/C(C)=C/CC/C(C)=C/CCC1(C)CCc2ccccc2O1 (stereo not drawn)
[1]
  inhibition: 0%
HepG2
  Inhibition: 45%
[2]
  Potential: Not electrochemically active

## CC(C)=CCC/C(C)=C/CC/C(C)=C/CCC1(C)CCc2cc(O)c(C)c(C)c2O1 (stereo not drawn)
Gallus gallus [3]
  LDL cholesterol: 51 mg 100ml-1
Gallus gallus [4]
  LDL cholesterol: 33 mg 100ml-1
Gallus gallus [5]
  LDL cholesterol: 29 mg 100ml-1
Gallus gallus [6]
  HDL cholesterol: 85 mg 100ml-1
  Total cholesterol: 125 mg 100ml-1
  Triglycerides: 57 mg 100ml-1
Gallus gallus [7]
  HDL cholesterol: 89 mg 100ml-1
  Total cholesterol: 121 mg 100ml-1
  Triglycerides: 62 mg 100ml-1
Gallus gallus [8]
  HDL cholesterol: 94 mg 100ml-1
  Total cholesterol: 151 mg 100ml-1
  Triglycerides: 83 mg 100ml-1
[1]
  inhibition: 61%
HepG2
  Inhibition: 69%
[9]
  IC50: 1800 nM
[10]
  Potential: 0.94
Gallus gallus [11]
  Ratio: 0.74 and 0.62 and 0.68

## CC(C)=CCC/C(C)=C/CC/C(C)=C/CCC1(C)CCc2cc(O)ccc2C1 (stereo not drawn)
Gallus gallus [12]
  LDL cholesterol: 28 mg 100ml-1
Gallus gallus [13]
  HDL cholesterol: 85 mg 100ml-1
  Total cholesterol: 125 mg 100ml-1
  Triglycerides: 86 mg 100ml-1
HepG2
  Inhibition: 58%
[10]
  Potential: 1.48
Gallus gallus [11]
  Ratio: 0.68

## CC(C)=CCC/C(C)=C/CC/C(C)=C/CCC1CCc2cc(O)ccc2O1 (stereo not drawn)
Gallus gallus [12]
  LDL cholesterol: 23 mg 100ml-1
Gallus gallus [13]
  HDL cholesterol: 86 mg 100ml-1
  Total cholesterol: 118 mg 100ml-1
  Triglycerides: 81 mg 100ml-1
HepG2
  Inhibition: 71%
Gallus gallus [11]
  Ratio: 0.73
